Assay results reported in ChEMBL document CHEMBL1781898, “Orally active achiral N-hydroxyformamide inhibitors of ADAM-TS4 (aggrecanase-1) and ADAM-TS5 (aggrecanase-2) for the treatment of osteoarthritis” (Bioorg Med Chem Lett, 2011).

Tests used:
[1] = target: 72 kDa type IV collagenase (Homo sapiens, UniProt P08253); assay: Inhibition of recombinant human MMP-2 assessed as substrate cleavage after 20 hrs by fluorescence assay
Procedure, shortened: (§1)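 Enzyme inhibition IC50s derived from at least six measurements, standard errors normally <5% within an assay; a standard compound run to keep assay-to-assay variability within twofold.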

[2] = target: T1, A disintegrin and metalloproteinase with thrombospondin motifs 4 (Homo sapiens, UniProt O75173); assay: Inhibition of ADAMTS-4 assessed as substrate cleavage after 16 hrs by fluorescence assay; procedure, shortened: as §1
T1 sequence (O75173 whole entry): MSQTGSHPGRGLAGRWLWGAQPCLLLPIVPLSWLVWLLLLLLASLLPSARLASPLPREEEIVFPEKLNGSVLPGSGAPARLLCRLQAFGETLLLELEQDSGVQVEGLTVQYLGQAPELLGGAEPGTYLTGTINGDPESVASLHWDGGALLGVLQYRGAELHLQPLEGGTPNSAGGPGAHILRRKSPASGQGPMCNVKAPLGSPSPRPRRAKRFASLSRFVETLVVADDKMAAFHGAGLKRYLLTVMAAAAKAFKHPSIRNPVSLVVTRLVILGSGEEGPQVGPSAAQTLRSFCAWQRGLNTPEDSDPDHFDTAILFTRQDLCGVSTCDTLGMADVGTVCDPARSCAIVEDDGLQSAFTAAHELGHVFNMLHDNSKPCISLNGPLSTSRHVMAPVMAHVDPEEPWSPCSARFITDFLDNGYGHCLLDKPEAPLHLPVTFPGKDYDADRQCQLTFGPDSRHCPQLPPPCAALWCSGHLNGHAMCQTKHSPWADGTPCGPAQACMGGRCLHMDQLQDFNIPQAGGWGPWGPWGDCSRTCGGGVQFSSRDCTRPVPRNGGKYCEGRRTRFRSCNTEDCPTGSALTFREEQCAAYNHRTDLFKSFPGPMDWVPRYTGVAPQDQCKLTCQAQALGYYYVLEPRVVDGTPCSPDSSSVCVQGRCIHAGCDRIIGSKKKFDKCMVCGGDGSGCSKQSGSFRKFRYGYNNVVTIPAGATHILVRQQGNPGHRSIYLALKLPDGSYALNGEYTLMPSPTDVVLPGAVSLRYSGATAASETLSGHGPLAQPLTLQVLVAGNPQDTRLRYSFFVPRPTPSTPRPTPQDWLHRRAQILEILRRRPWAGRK

[3] = target: T2, A disintegrin and metalloproteinase with thrombospondin motifs 5 (Homo sapiens, UniProt Q9UNA0); assay: Inhibition of ADAMTS-5 assessed as substrate cleavage after 16 hrs by fluorescence assay; procedure, shortened: as §1
T2 sequence (Q9UNA0 whole entry): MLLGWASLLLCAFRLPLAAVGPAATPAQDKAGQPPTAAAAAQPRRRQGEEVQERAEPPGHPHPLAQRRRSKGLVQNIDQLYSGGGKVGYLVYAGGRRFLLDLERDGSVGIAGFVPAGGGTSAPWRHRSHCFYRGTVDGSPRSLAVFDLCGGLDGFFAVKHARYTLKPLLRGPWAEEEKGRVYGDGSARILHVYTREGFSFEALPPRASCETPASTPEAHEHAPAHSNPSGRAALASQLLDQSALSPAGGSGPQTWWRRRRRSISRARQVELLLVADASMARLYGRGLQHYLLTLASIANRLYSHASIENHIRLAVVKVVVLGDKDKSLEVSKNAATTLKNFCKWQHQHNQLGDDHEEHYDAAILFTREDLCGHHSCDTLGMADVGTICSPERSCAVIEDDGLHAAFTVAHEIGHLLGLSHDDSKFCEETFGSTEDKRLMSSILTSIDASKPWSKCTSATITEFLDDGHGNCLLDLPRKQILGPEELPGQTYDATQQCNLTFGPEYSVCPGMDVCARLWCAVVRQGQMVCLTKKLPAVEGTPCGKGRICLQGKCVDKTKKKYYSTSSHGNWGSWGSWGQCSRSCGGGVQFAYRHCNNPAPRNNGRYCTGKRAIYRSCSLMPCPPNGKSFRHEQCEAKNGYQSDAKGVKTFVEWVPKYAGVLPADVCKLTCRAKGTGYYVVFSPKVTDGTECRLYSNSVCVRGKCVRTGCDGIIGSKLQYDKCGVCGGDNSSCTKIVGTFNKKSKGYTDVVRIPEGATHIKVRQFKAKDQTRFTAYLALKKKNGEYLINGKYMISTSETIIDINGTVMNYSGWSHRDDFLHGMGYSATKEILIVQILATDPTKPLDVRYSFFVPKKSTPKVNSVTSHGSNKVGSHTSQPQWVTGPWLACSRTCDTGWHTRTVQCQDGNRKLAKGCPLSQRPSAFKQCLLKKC

[4] = target: Matrix metalloproteinase-9 (Homo sapiens, UniProt P14780); assay: Inhibition of recombinant human MMP-9 assessed as substrate cleavage after 20 hrs by fluorescence assay; procedure, shortened: as §1
Interstitial collagenase = target: T3, Interstitial collagenase (Homo sapiens, UniProt P03956); assay: Inhibition of recombinant human MMP-1 assessed as substrate cleavage after 20 hrs by fluorescence assay; procedure, shortened: as §1
T3 sequence (P03956 whole entry): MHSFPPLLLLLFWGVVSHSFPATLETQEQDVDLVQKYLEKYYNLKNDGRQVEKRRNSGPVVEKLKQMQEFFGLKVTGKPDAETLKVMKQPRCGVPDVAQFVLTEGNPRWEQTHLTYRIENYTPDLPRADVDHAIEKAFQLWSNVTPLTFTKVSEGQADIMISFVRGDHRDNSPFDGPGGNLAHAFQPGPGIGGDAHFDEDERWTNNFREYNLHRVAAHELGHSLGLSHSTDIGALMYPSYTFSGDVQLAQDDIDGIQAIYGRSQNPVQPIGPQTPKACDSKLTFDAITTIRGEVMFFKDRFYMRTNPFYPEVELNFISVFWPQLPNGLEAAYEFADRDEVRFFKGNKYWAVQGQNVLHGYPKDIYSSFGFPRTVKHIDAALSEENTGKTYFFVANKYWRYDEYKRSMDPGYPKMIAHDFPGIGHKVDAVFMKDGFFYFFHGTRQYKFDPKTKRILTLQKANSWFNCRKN

Collagenase 3 = Collagenase 3 (Homo sapiens, UniProt P45452); assay: Inhibition of recombinant human MMP-13 assessed as substrate cleavage after 20 hrs by fluorescence assay; procedure, shortened: as §1
[5] = target: Matrix metalloproteinase-14 (Homo sapiens, UniProt P50281); assay: Inhibition of recombinant human MMP-14 assessed as substrate cleavage after 20 hrs by fluorescence assay; procedure, shortened: as §1
[6] = Intrinsic clearance in human liver microsomes; format: ADME, Microsome
Procedure, shortened: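 Human liver microsome metabolism; intrinsic clearance expressed as μL/min/mg, reported as mean of eight separate experiments.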

Cytochrome P450 3A4 = Cytochrome P450 3A4 (Homo sapiens, UniProt P08684); assay: Inhibition of CYP3A4; format: ADME
Procedure, shortened: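 Inhibition of cytochrome P450 isoforms 1A2, 2C9, 2C19, 2D6 and 3A4, reported as pIC50.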

Chain of Cytochrome P450 3A4 (P08684 whole entry, canonical isoform): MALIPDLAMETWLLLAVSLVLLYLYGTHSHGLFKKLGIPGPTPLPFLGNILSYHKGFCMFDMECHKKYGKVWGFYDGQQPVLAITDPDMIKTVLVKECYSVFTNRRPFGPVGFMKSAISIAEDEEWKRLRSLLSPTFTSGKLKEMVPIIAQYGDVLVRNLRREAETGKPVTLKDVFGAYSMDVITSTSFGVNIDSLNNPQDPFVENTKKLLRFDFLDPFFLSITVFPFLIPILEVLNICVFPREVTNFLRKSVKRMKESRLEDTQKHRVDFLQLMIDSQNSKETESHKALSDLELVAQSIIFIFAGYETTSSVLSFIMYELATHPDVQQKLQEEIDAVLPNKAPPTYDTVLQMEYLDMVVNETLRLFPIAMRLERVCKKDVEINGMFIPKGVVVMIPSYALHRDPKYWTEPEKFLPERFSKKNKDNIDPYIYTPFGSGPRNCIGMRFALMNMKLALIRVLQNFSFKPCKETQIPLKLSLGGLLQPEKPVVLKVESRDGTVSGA
Chain of 72 kDa type IV collagenase (P08253 whole entry): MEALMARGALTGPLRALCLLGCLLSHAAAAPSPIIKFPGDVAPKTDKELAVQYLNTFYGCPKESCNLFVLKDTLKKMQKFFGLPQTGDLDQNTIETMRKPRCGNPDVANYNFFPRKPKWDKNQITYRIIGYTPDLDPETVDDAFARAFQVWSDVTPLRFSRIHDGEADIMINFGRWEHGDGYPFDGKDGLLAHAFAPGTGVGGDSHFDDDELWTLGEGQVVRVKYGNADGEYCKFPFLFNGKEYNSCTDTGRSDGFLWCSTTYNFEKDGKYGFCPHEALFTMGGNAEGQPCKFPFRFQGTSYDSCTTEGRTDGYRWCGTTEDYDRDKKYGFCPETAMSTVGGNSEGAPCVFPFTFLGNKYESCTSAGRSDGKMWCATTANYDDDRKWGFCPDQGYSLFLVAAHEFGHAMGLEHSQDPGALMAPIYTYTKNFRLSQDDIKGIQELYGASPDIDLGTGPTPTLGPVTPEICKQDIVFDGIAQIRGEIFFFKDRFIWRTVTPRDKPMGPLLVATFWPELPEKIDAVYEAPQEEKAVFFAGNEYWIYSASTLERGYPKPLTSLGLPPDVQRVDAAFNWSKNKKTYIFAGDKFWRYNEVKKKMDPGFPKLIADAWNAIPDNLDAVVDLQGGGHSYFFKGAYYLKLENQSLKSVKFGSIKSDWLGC
Chain of Matrix metalloproteinase-9 (P14780 whole entry): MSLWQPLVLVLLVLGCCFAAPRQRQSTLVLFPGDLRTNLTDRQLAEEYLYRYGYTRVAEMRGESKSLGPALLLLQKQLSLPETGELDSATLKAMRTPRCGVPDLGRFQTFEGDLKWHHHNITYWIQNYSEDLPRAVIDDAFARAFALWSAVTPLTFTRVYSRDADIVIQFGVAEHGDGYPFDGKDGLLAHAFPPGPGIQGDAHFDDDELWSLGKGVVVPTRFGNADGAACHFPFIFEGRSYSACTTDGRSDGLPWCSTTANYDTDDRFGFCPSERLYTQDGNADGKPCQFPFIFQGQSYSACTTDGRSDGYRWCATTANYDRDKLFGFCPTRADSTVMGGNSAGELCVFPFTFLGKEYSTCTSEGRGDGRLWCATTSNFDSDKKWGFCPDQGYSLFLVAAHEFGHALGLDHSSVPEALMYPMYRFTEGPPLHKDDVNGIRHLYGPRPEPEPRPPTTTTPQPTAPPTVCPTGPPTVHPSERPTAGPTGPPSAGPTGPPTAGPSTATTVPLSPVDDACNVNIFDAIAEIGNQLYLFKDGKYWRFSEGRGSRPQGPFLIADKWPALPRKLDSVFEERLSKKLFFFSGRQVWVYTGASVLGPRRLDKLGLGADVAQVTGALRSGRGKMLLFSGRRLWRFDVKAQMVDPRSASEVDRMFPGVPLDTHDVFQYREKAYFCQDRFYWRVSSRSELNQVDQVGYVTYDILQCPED

| IC50 [1] | IC50 [2] | IC50 [3] | IC50 [4] | IC50 (Interstitial collagenase) | IC50 (Collagenase 3) | IC50 [5] | microsomal CLint [6] | IC50 (Cytochrome P450 3A4) | SMILES |
| --- | --- | --- | --- | --- | --- | --- | --- | --- | --- |
| > 10000 nM | 52 nM | 1900 nM | > 10000 nM | > 10000 nM | > 10000 nM | > 10000 nM |  |  | Cc1noc(C)c1CCC1CCN(S(=O)(=O)CC2(N(O)C=O)CCCC2)CC1 |
| 1100 nM | 100 nM | 580 nM | 8500 nM | > 10000 nM | 1100 nM | 2900 nM | 3.8 µL/min/mg |  | Cc1cccnc1CCC1CCN(S(=O)(=O)CC2(N(O)C=O)CCOCC2)CC1 |
| 3500 nM | 110 nM | 630 nM | > 10000 nM | > 10000 nM | 5900 nM | > 7200 nM | 3.4 µL/min/mg |  | Cc1ccncc1CCC1CCN(S(=O)(=O)CC2(N(O)C=O)CCOCC2)CC1 |
| > 10000 nM | 51 nM | 1500 nM | > 10000 nM | > 10000 nM | > 10000 nM | > 10000 nM | 3.3 µL/min/mg |  | Cc1noc(C)c1CCC1CCN(S(=O)(=O)CC2(N(O)C=O)CCC2)CC1 |
| 3300 nM | 5.8 nM | 530 nM | > 10000 nM | > 10000 nM | 1700 nM | > 10000 nM | 2 µL/min/mg |  | Cc1cc(S(C)(=O)=O)ccc1CCC1CCN(S(=O)(=O)CC2(N(O)C=O)CCOCC2)CC1 |
| > 10000 nM | 29 nM | 310 nM | > 10000 nM | > 10000 nM | 4600 nM | > 10000 nM | 6.5 µL/min/mg |  | Cc1noc(C)c1CCC1CCN(S(=O)(=O)CC2(N(O)C=O)CCN(S(C)(=O)=O)CC2)CC1 |
| > 10000 nM | 11 nM | 480 nM | > 10000 nM | > 10000 nM | > 10000 nM | > 10000 nM | 31 µL/min/mg |  | Cc1noc(C)c1CCC1CCN(S(=O)(=O)CC2(N(O)C=O)CCN(C(=O)N3CCC3)CC2)CC1 |
| > 10000 nM | 380 nM | 5200 nM | > 10000 nM | > 10000 nM | 8400 nM | > 10000 nM |  |  | Cc1cnc(C)c(CCC2CCN(S(=O)(=O)CC3(N(O)C=O)CCOCC3)CC2)c1 |
| 1400 nM | 2.7 nM | 65 nM | 1200 nM | > 10000 nM | 780 nM | > 10000 nM |  |  | Cc1cc(Cl)ccc1CCC1CCN(S(=O)(=O)CC2(N(O)C=O)CCOCC2)CC1 |
|  |  |  |  | > 10000 nM | 154 nM | 226 nM |  | 1000 nM | CC(CS(=O)(=O)N1CCN(c2ccc(F)cc2)CC1)N(O)C=O (racemic) |
|  | 4.1 nM | 13 nM |  |  |  |  |  |  | Cc1ccccc1CCC1CCN(S(=O)(=O)CC2(N(O)C=O)CCN(C(=O)C3CCC3)CC2)CC1 |
| 620 nM | 5.6 nM | 31 nM | > 1800 nM | > 10000 nM | > 600 nM | > 770 nM | < 2 µL/min/mg |  | Cc1ccccc1CCC1CCN(S(=O)(=O)CC2(N(O)C=O)CCOCC2)CC1 |
| > 10000 nM | 1.4 nM | 950 nM | > 10000 nM | > 10000 nM | > 10000 nM | > 10000 nM | 3.7 µL/min/mg |  | CS(=O)(=O)c1ccc(CCC2CCN(S(=O)(=O)CC3(N(O)C=O)CCOCC3)CC2)c(C2CC2)c1 |
| 7600 nM | 130 nM | 1400 nM | 8900 nM | > 10000 nM | > 10000 nM | > 10000 nM |  |  | Cc1cc(C)c(CCC2CCN(S(=O)(=O)CC3(N(O)C=O)CCOCC3)CC2)cn1 |
| > 10000 nM | 20 nM | 850 nM | > 10000 nM | > 10000 nM | > 4100 nM | > 7500 nM |  |  | Cc1noc(C)c1CCC1CCN(S(=O)(=O)CC2(N(O)C=O)CCCCC2)CC1 |
| > 10000 nM | 24 nM | 820 nM | > 10000 nM | > 10000 nM | > 10000 nM | > 10000 nM | < 2 µL/min/mg |  | CC(=O)N1CCC(CS(=O)(=O)N2CCC(CCc3c(C)noc3C)CC2)(N(O)C=O)CC1 |
| > 10000 nM | 48 nM | 1500 nM | > 10000 nM | > 10000 nM | > 10000 nM | > 10000 nM | 59 µL/min/mg |  | Cc1noc(C)c1CCC1CCN(S(=O)(=O)CC2(N(O)C=O)CCCCCC2)CC1 |
|  | 8.7 nM | 61 nM |  |  |  |  |  |  | O=CN(O)C1(CS(=O)(=O)N2CCC(CCc3ccc(F)cc3C(F)(F)F)CC2)CCN(C(=O)C2CCC2)CC1 |
|  | 92 nM |  |  | > 10000 nM | 1400 nM | 1400 nM |  | > 10000 nM | CC(C)(CS(=O)(=O)N1CCN(c2ccc(F)cc2)CC1)N(O)C=O |
|  | 1.2 nM | 20 nM |  |  |  |  |  |  | Cc1cc(Cl)ccc1CCC1CCN(S(=O)(=O)CC2(N(O)C=O)CCN(C(=O)C3CCC3)CC2)CC1 |
|  | 530 nM |  |  | > 6700 nM | 570 nM | 2900 nM |  | > 10000 nM | CN1CCC(CS(=O)(=O)N2CCN(c3ccc(F)cc3)CC2)(N(O)C=O)CC1 |
|  | 1.9 nM | 11 nM |  |  |  |  |  |  | Cc1cc(F)ccc1CCC1CCN(S(=O)(=O)CC2(N(O)C=O)CCN(C(=O)C3CCC3)CC2)CC1 |
| 150 nM | 470 nM | 1700 nM | 670 nM | > 10000 nM | 260 nM | 1200 nM | 8.8 µL/min/mg |  | O=CN(O)C1(CS(=O)(=O)N2CCC(CCc3ccccc3)CC2)CCOCC1 |
| 3800 nM | 400 nM | 5400 nM | > 10000 nM | > 10000 nM | 2000 nM | 8000 nM | < 2 µL/min/mg |  | Cc1ncccc1CCC1CCN(S(=O)(=O)CC2(N(O)C=O)CCOCC2)CC1 |

| SMILES | IC50 [1] | IC50 [2] | IC50 [3] | IC50 [4] | IC50 (Interstitial collagenase) | IC50 (Collagenase 3) | IC50 [5] | microsomal CLint [6] | IC50 (Cytochrome P450 3A4) |
| --- | --- | --- | --- | --- | --- | --- | --- | --- | --- |
| Cc1cc(C(F)(F)F)ccc1CCC1CCN(S(=O)(=O)CC2(N(O)C=O)CCN(C(=O)C3CCC3)CC2)CC1 |  | 1.2 nM | 79 nM |  |  |  |  |  |  |
